In ChEMBL document CHEMBL5303300, “EUbOPEN Chemogenomics Library - Multiplex” (2023):
Where “and” joins values, the source holds several entries; their conditions need not be identical. Identical values can stand only once.

System: HEK-293T
Assay: Multiplex assay against HEK293T
Assay type: toxicity, cell-based
Details: human, number of replicates 2
In short: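 Imaging took place on a CQ1 microscope at 37°C and 5% CO2 once compound had been added to live cells stained at seeding with Hoechst33342, BioTracker Green Microtubule Cytoskeleton Dye, MitoTracker Red and Annexin V Alexa Fluor 680. CellPathfinder machine-learning gating classed cells as Hoechst high-intensity objects or normal cells, classed normal cells as having healthy, pyknosed or fragmented nuclei, and classed pyknosed cells as mitotic or apoptotic. Tubulin, mitochondrial-mass and membrane-permeability phenotypes are per cents of the healthy-nucleus cells.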

[1] = 12 h, 1 µM, compound concentration 1 uM
[2] = 12 h, 10 µM, compound concentration 10 uM
[3] = 24 h, 1 µM, compound concentration 1 uM
[4] = 24 h, 10 µM, compound concentration 10 uM
[5] = 48 h, 1 µM, compound concentration 1 uM
[6] = 48 h, 10 µM, compound concentration 10 uM

CCN1CCN(Cc2ccc(C(=O)Nc3ccc(C)c(Oc4ccc5c(c4)CC(=O)N5)c3)cc2C(F)(F)F)CC1.Cl.Cl
Population Apoptotic (%) [1]: 43% and 61%
Population Fragmented Nuclei (%) [1]: 3% and 7%
Population Healthy Nuclei (%) [1]: 83% and 79%
Population Hoechst High Intensity Objects (%) [1]: 6% and 8%
Population Membrane Permeable-Phenotype (%) [1]: 2%
Population Mitochondria Different-Phenotype (%) [1]: 24% and 20%
Population Mitotic Cells (%) [1]: 56% and 38%
Population Normal (%) [1]: 93% and 91%
Population Pyknosed Nuclei (%) [1]: 12% and 13%
Population Tubulin-Different-Phenotype (%) [1]: 64% and 61%
Total Cell Count [1]: 609 and 592
Population Apoptotic (%) [2]: 68% and 69%
Population Fragmented Nuclei (%) [2]: 6% and 5%
Population Healthy Nuclei (%) [2]: 80% and 81%
Population Hoechst High Intensity Objects (%) [2]: 12% and 10%
Population Membrane Permeable-Phenotype (%) [2]: 6% and 2%
Population Mitochondria Different-Phenotype (%) [2]: 30% and 42%
Population Mitotic Cells (%) [2]: 31% and 30%
Population Normal (%) [2]: 87% and 89%
Population Pyknosed Nuclei (%) [2]: 13% and 12%
Population Tubulin-Different-Phenotype (%) [2]: 96% and 95%
Total Cell Count [2]: 598 and 606
Population Apoptotic (%) [3]: 40% and 52%
Population Fragmented Nuclei (%) [3]: 4% and 3%
Population Healthy Nuclei (%) [3]: 88% and 89%
Population Hoechst High Intensity Objects (%) [3]: 7% and 8%
Population Membrane Permeable-Phenotype (%) [3]: 2%
Population Mitochondria Different-Phenotype (%) [3]: 9%
Population Mitotic Cells (%) [3]: 59% and 47%
Population Normal (%) [3]: 92% and 91%
Population Pyknosed Nuclei (%) [3]: 7% and 6%
Population Tubulin-Different-Phenotype (%) [3]: 45% and 47%
Total Cell Count [3]: 907 and 801
Population Apoptotic (%) [4]: 58% and 78%
Population Fragmented Nuclei (%) [4]: 7% and 5%
Population Healthy Nuclei (%) [4]: 78% and 81%
Population Hoechst High Intensity Objects (%) [4]: 15%
Population Membrane Permeable-Phenotype (%) [4]: 4% and 2%
Population Mitochondria Different-Phenotype (%) [4]: 40% and 44%
Population Mitotic Cells (%) [4]: 41% and 21%
Population Normal (%) [4]: 84%
Population Pyknosed Nuclei (%) [4]: 14% and 12%
Population Tubulin-Different-Phenotype (%) [4]: 97% and 95%
Total Cell Count [4]: 517 and 556
Population Apoptotic (%) [5]: 12% and 23%
Population Fragmented Nuclei (%) [5]: 10% and 6%
Population Healthy Nuclei (%) [5]: 85% and 87%
Population Hoechst High Intensity Objects (%) [5]: 9% and 8%
Population Membrane Permeable-Phenotype (%) [5]: 5% and 3%
Population Mitochondria Different-Phenotype (%) [5]: 0% and 1%
Population Mitotic Cells (%) [5]: 87% and 76%
Population Normal (%) [5]: 90% and 91%
Population Pyknosed Nuclei (%) [5]: 4% and 5%
Population Tubulin-Different-Phenotype (%) [5]: 22% and 28%
Total Cell Count [5]: 2293 and 1602
Population Apoptotic (%) [6]: 75%
Population Fragmented Nuclei (%) [6]: 10% and 14%
Population Healthy Nuclei (%) [6]: 76% and 73%
Population Hoechst High Intensity Objects (%) [6]: 14% and 17%
Population Membrane Permeable-Phenotype (%) [6]: 13% and 5%
Population Mitochondria Different-Phenotype (%) [6]: 12% and 13%
Population Mitotic Cells (%) [6]: 25%
Population Normal (%) [6]: 85% and 82%
Population Pyknosed Nuclei (%) [6]: 12%
Population Tubulin-Different-Phenotype (%) [6]: 94% and 93%
Total Cell Count [6]: 709 and 749

CCCNc1ccc2ncc(-c3ccncc3)n2n1
Population Apoptotic (%) [1]: 56% and 50%
Population Fragmented Nuclei (%) [1]: 3% and 4%
Population Healthy Nuclei (%) [1]: 81% and 85%
Population Hoechst High Intensity Objects (%) [1]: 7% and 8%
Population Membrane Permeable-Phenotype (%) [1]: 2%
Population Mitochondria Different-Phenotype (%) [1]: 26% and 15%
Population Mitotic Cells (%) [1]: 43% and 49%
Population Normal (%) [1]: 92% and 91%
Population Pyknosed Nuclei (%) [1]: 14% and 9%
Population Tubulin-Different-Phenotype (%) [1]: 64% and 54%
Total Cell Count [1]: 500 and 609
Population Apoptotic (%) [2]: 55% and 50%
Population Fragmented Nuclei (%) [2]: 4% and 5%
Population Healthy Nuclei (%) [2]: 89% and 87%
Population Hoechst High Intensity Objects (%) [2]: 6% and 5%
Population Membrane Permeable-Phenotype (%) [2]: 2% and 1%
Population Mitochondria Different-Phenotype (%) [2]: 32% and 26%
Population Mitotic Cells (%) [2]: 44% and 50%
Population Normal (%) [2]: 93% and 94%
Population Pyknosed Nuclei (%) [2]: 6% and 7%
Population Tubulin-Different-Phenotype (%) [2]: 62% and 61%
Total Cell Count [2]: 481 and 583
Population Apoptotic (%) [3]: 60% and 48%
Population Fragmented Nuclei (%) [3]: 5% and 7%
Population Healthy Nuclei (%) [3]: 88% and 86%
Population Hoechst High Intensity Objects (%) [3]: 11% and 15%
Population Membrane Permeable-Phenotype (%) [3]: 3% and 2%
Population Mitochondria Different-Phenotype (%) [3]: 17% and 6%
Population Mitotic Cells (%) [3]: 39% and 51%
Population Normal (%) [3]: 88% and 84%
Population Pyknosed Nuclei (%) [3]: 6%
Population Tubulin-Different-Phenotype (%) [3]: 47% and 48%
Total Cell Count [3]: 684 and 692
Population Apoptotic (%) [4]: 66% and 48%
Population Fragmented Nuclei (%) [4]: 2% and 4%
Population Healthy Nuclei (%) [4]: 87%
Population Hoechst High Intensity Objects (%) [4]: 8% and 9%
Population Membrane Permeable-Phenotype (%) [4]: 1%
Population Mitochondria Different-Phenotype (%) [4]: 41% and 35%
Population Mitotic Cells (%) [4]: 33% and 51%
Population Normal (%) [4]: 91% and 90%
Population Pyknosed Nuclei (%) [4]: 9% and 8%
Population Tubulin-Different-Phenotype (%) [4]: 64% and 66%
Total Cell Count [4]: 490 and 643
Population Apoptotic (%) [5]: 52% and 37%
Population Fragmented Nuclei (%) [5]: 14%
Population Healthy Nuclei (%) [5]: 80% and 81%
Population Hoechst High Intensity Objects (%) [5]: 16% and 21%
Population Membrane Permeable-Phenotype (%) [5]: 3% and 1%
Population Mitochondria Different-Phenotype (%) [5]: 5% and 6%
Population Mitotic Cells (%) [5]: 47% and 62%
Population Normal (%) [5]: 83% and 78%
Population Pyknosed Nuclei (%) [5]: 4%
Population Tubulin-Different-Phenotype (%) [5]: 33% and 47%
Total Cell Count [5]: 935 and 824
Population Apoptotic (%) [6]: 55% and 68%
Population Fragmented Nuclei (%) [6]: 4% and 3%
Population Healthy Nuclei (%) [6]: 82% and 86%
Population Hoechst High Intensity Objects (%) [6]: 15% and 8%
Population Membrane Permeable-Phenotype (%) [6]: 2% and 1%
Population Mitochondria Different-Phenotype (%) [6]: 49% and 55%
Population Mitotic Cells (%) [6]: 44% and 31%
Population Normal (%) [6]: 84% and 91%
Population Pyknosed Nuclei (%) [6]: 13% and 9%
Population Tubulin-Different-Phenotype (%) [6]: 70% and 66%
Total Cell Count [6]: 503 and 413

CN(C)CC#Cc1ccc2[nH]c3c(c2c1)-c1nc(N)ncc1CCC3
Population Apoptotic (%) [1]: 52%
Population Fragmented Nuclei (%) [1]: 2% and 4%
Population Healthy Nuclei (%) [1]: 81% and 82%
Population Hoechst High Intensity Objects (%) [1]: 11% and 14%
Population Membrane Permeable-Phenotype (%) [1]: 8%
Population Mitochondria Different-Phenotype (%) [1]: 31% and 24%
Population Mitotic Cells (%) [1]: 47%
Population Normal (%) [1]: 89% and 85%
Population Pyknosed Nuclei (%) [1]: 16% and 12%
Population Tubulin-Different-Phenotype (%) [1]: 96%
Total Cell Count [1]: 491 and 406
Population Apoptotic (%) [2]: 52% and 44%
Population Fragmented Nuclei (%) [2]: 3%
Population Healthy Nuclei (%) [2]: 73%
Population Hoechst High Intensity Objects (%) [2]: 12%
Population Membrane Permeable-Phenotype (%) [2]: 5% and 4%
Population Mitochondria Different-Phenotype (%) [2]: 28% and 23%
Population Mitotic Cells (%) [2]: 47% and 55%
Population Normal (%) [2]: 87%
Population Pyknosed Nuclei (%) [2]: 22% and 23%
Population Tubulin-Different-Phenotype (%) [2]: 93% and 96%
Total Cell Count [2]: 350 and 360
Population Apoptotic (%) [3]: 50% and 63%
Population Fragmented Nuclei (%) [3]: 6% and 8%
Population Healthy Nuclei (%) [3]: 83% and 80%
Population Hoechst High Intensity Objects (%) [3]: 11%
Population Membrane Permeable-Phenotype (%) [3]: 14% and 19%
Population Mitochondria Different-Phenotype (%) [3]: 11% and 8%
Population Mitotic Cells (%) [3]: 49% and 36%
Population Normal (%) [3]: 88%
Population Pyknosed Nuclei (%) [3]: 9% and 11%
Population Tubulin-Different-Phenotype (%) [3]: 97% and 95%
Total Cell Count [3]: 646 and 621
Population Apoptotic (%) [4]: 50% and 55%
Population Fragmented Nuclei (%) [4]: 3% and 5%
Population Healthy Nuclei (%) [4]: 75% and 77%
Population Hoechst High Intensity Objects (%) [4]: 16% and 11%
Population Membrane Permeable-Phenotype (%) [4]: 8% and 5%
Population Mitochondria Different-Phenotype (%) [4]: 12% and 9%
Population Mitotic Cells (%) [4]: 50% and 44%
Population Normal (%) [4]: 83% and 88%
Population Pyknosed Nuclei (%) [4]: 20% and 16%
Population Tubulin-Different-Phenotype (%) [4]: 88% and 94%
Total Cell Count [4]: 381 and 452
Population Apoptotic (%) [5]: 54% and 48%
Population Fragmented Nuclei (%) [5]: 17%
Population Healthy Nuclei (%) [5]: 78% and 77%
Population Hoechst High Intensity Objects (%) [5]: 13% and 9%
Population Membrane Permeable-Phenotype (%) [5]: 34% and 42%
Population Mitochondria Different-Phenotype (%) [5]: 0%
Population Mitotic Cells (%) [5]: 45% and 51%
Population Normal (%) [5]: 86% and 90%
Population Pyknosed Nuclei (%) [5]: 4%
Population Tubulin-Different-Phenotype (%) [5]: 85% and 83%
Total Cell Count [5]: 1491 and 1520
Population Apoptotic (%) [6]: 47% and 50%
Population Fragmented Nuclei (%) [6]: 8% and 6%
Population Healthy Nuclei (%) [6]: 71% and 79%
Population Hoechst High Intensity Objects (%) [6]: 20% and 18%
Population Membrane Permeable-Phenotype (%) [6]: 9% and 11%
Population Mitochondria Different-Phenotype (%) [6]: 1% and 0%
Population Mitotic Cells (%) [6]: 52% and 49%
Population Normal (%) [6]: 79% and 81%
Population Pyknosed Nuclei (%) [6]: 19% and 13%
Population Tubulin-Different-Phenotype (%) [6]: 93% and 90%
Total Cell Count [6]: 505 and 520
